# Assay results from PubChem BioAssay AID588745 (Vanderbilt Specialized Chemistry Center, 2011).
# Activity calls are given as the source filed them.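 Rule for the calls: active = compounds whose response rose with dose, given a half-maximal potency and peak effect versus acetylcholine; inactive = the rest.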
# Target: Muscarinic acetylcholine receptor M3 (Homo sapiens) (UniProt P20309)
# Assay: M3 positive allosteric modulation, counter-screen, dose response, counter-screen, human, CHO cells, calcium fluorescence (AID 588745)
# Settings: CHO hM3 cells, Fluo-4 calcium fluorescence, PAM mode; series mostly up to 30 µM; % ACh max response: at the top concentration
# Procedure, shortened: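 Test system: Human M3 CHO cells | Also added: ACh EC20 followed by ACh EC80 | Incubation: Compound 144 s before EC20 ACh, EC80 ACh 86 s later, 37 °C | Signal: Intracellular calcium fluorescence with Fluo-4 AM dye | Controls: 1 mM ACh maximal response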
row,SMILES,% ACh max response
1,Cc1nc2sc(C(=O)NCc3ccc4c(c3)OCO4)c(N)c2c(C)c1Cl,15.9 [at 36.8 µM] (inactive)
2,Cc1nc2sc(C(=O)NCc3cccnc3)c(N)c2c(C)c1Cl,14.8 [at 45.3 µM] (inactive)
3,Cc1nc2sc(C(=O)NC3CC3)c(N)c2c(C)c1Cl,18.7 (inactive)
4,Cc1nc2sc(C(=O)NCc3ccncc3)c(N)c2c(C)c1Cl,7.68 [at 45.3 µM] (inactive)
5,Cc1nc2sc(C(=O)NCc3ccccc3)c(N)c2c(C)c1Cl,13.2 [at 37.4 µM] (inactive)
6,Cc1nc2sc(C(=O)NCCc3ccncc3)c(N)c2c(C)c1Cl,28.6 (inactive)
7,Cc1nc2sc(C(=O)NCc3nccs3)c(N)c2c(C)c1Cl,29.5 (inactive)
8,Cc1nc2sc(C(=O)NCc3cccc(F)c3F)c(N)c2c(C)c1Cl,8.6 (inactive)
9,Cc1nc2sc(C(=O)NCc3ccncn3)c(N)c2c(C)c1Cl,15.1 (inactive)
